Laboratory results as given in ChEMBL document CHEMBL4513216, “Probing the Open Global Health Chemical Diversity Library for Multistage-Active Starting Points for Next-Generation Antimalarials” (ACS Infect Dis, 2020).

Assay: Toxicity liver stage against HepG2, at 10uM
Format: cell-based
Parameters: test concentration 10 uM, cell line HepG2-A16-CD81EGFP
Conditions: human, HepG2-A16-CD81EGFP cells; read-out: INHIBITION
Summary of the method: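 Uninfected HepG2-A16-CD81EGFP cells, 3 × 10^3 per well, 1536-well, plated on prespotted compound at 10 μM final, parasite-free screening media added to match infected plates; puromycin 10 μM positive, DMSO 0.5% negative; run in parallel with 48 h PbLuc assay at 37 °C, 5% CO2; viability by CellTiter-Glo luminescence, normalized to controls.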

Structure (SMILES) | cytotoxicity at 10 µM [%]
CS(=O)(=O)c1ccc(CNC[C@H]2COCc3nc4cccnc4n32)cc1 | -0.505
CC(=O)N1N=C(c2ccncc2)OC1C(=O)N(C)CCc1ccccc1 (stereo not given) | 12.9
O=C(NCC(Cc1cccc(F)c1)N1CCCC1=O)C1CCCC1 (stereo not given) | 1.39
CN(C)CC(=O)N1CC[C@H]2OCC[C@@]2(COCC2CC2)C1 | 0.165
Cc1cccc(N2CC[C@H]3[C@H]2CCN3C(=O)c2cnn(C)c2)n1 | 1.24
COCCC(=O)N1CC[C@@H](N2CCN(C)CC2)[C@@H]1Cc1ccccc1 | 7.7
COCc1ncn2c1CN(S(=O)(=O)c1cccs1)CCC2 | 6.82
CCN1C(=O)C2(CCOCC2)c2cc(NC(=O)c3cnoc3C)ccc21 | -2.54
Cn1c(N)c2c(=O)n(C)c(-c3ccccc3)cc2c(C#N)c1=O | 1.57
Cn1nc(CNC(=O)c2ccc(Cl)cc2)c2c1CCOC2 | 5.86
O=C1CC(c2cccc(O)c2)c2sc(C(=O)O)c(-c3ccccc3)c2N1 (stereo not given) | 6.33
Cc1ccc(CNC(=O)c2ccc(F)cc2)o1 | -3.35
CCn1ccc(-c2cc(C(=O)O)n3ncc(Br)c3n2)n1 | -4.81
Cn1ncc(C(=O)N2CCOCC2)c1Cl | 8.93
CN(C)C(=O)c1c[nH]nc1C1CCN(S(=O)(=O)c2cccc(Cl)c2)CC1 | 1.22
CCOC(=O)[C@H]1CNC[C@@H]1C(=O)OCC | 6.1
Cc1cc(C2CCCN2C(=O)c2cnn(C)c2)on1 (stereo not given) | -1.85
Cc1nnc2n1CC(CNCc1nc(-c3ccsc3)no1)CC2 (stereo not given) | -4.68
CS(=O)(=O)NC(=O)c1ccn(-c2ccccc2Cl)n1 | -4.27
CC(C)C(C)(CNC(=O)OC(C)(C)C)NC(=O)c1cnccn1 (stereo not given) | -6.62
CCOc1ccc(NC(=O)Cc2cc(C)[nH]n2)cc1CO | 0.335
CC(C)c1cnc(CN2CCCS2(=O)=O)o1 | 10.6

Structure (SMILES) | cytotoxicity at 10 µM [%]
CC(C)Oc1ccc(CNC(=O)C2CCS(=O)(=O)C2)cn1 (stereo not given) | 0.788
Cc1cnn(Cc2ccc(NC(=O)N[C@@H]3C=C[C@H](CO)C3)cc2)c1 | 7.76
O=C(NCCNc1cnccn1)N1CCc2ccccc2C1 | -2.73
CCOc1ccc(CNC(=O)N2CCCC(CO)C2)cc1F (stereo not given) | 8.21
O=c1[nH]nc(SCC2CCCCO2)n1C1CC1 (stereo not given) | 2.14
CC(NCc1ccc(-c2ccc(Cl)cc2)o1)c1nnc2n1CCC2 (stereo not given) | -2.04
Cc1nc(C2(NCC(=O)NCc3cccs3)CCCCC2)no1 | 1.17
Cc1ncc2c(n1)CN(Cc1nc3c(F)cccc3[nH]1)CC2 | -4.74
CCOc1cccc(COC(=O)c2scnc2C)n1 | -0.966
COC(=O)C(C)(C)C(C)(C)NC(=O)Nc1nnc(-c2ccccn2)s1 | 9.15
N#Cc1nccnc1N1CCC(Cc2ccccc2)C1 (stereo not given) | -8.68
COC(=O)CN(C(=O)c1ccc(-n2ccnc2)cc1)C1CCCC1 | -7.28
Cc1nc(CNC(=O)NC(C)c2ccc3c(c2)OCCCO3)cs1 (stereo not given) | -0.535
O=C(C1COc2ccccc2C1)N(CCO)Cc1ccccc1 (stereo not given) | 4.58
NC(=O)Cn1ccc(NC(=O)C2(c3ccc(F)cc3)CC2)n1 | -2.82
NC(=O)C1CCN(C(=O)c2ccc(Sc3ccccn3)cc2)CC1 | 9.48
Cc1cc(C(=O)NCC2(C(N)=O)CCOCC2)nn1C(C)(C)C | -16.6
Cc1ccc(-c2nnc(C(C)N3CCn4c(C)nnc4C3)o2)cc1 (stereo not given) | -7.33
CC(C(=O)N1CCc2sccc2C1)N1CCCN(C2CC2)CC1 (stereo not given) | 3.86
CCC(C)NC(=O)c1ccc(-c2ccco2)[nH]c1=O (stereo not given) | -5.05
CCC(=O)N1CCCN(C(=O)c2cc(C)cc(Br)c2O)CC1 | 7.12
CC(C#N)CN(C)C(=O)c1cn(-c2ccc(Br)cc2)cn1 (stereo not given) | 13.6

Structure (SMILES) | cytotoxicity at 10 µM [%]
CCn1nc(C)c(S(=O)(=O)N(C)c2ccc(Cl)cn2)c1C | -2.13
CC(=O)N(Cc1ncc(C)o1)C1CCN(Cc2cccc(C#N)c2)C1 (stereo not given) | 1.63
O=c1oc(-c2cccs2)nn1CC(O)c1ccccc1 (stereo not given) | 21.3
O=C(c1ccoc1)N1CCCn2nnc(COCC3CC3)c2C1 | -68.5
Cc1cc(C)nc(CN(C)c2nc(C3CCCC3)nc3c2cnn3C)c1 | 12.4
CSc1ccccc1NC(=O)CCC(=O)N(C)C1CCN(C)CC1 | -2.91
Cc1cnc(NC(C)Cc2cnccn2)nc1N(C)C (stereo not given) | 0.342
CC(C)c1noc(C2CCCN2C(=O)Cc2cn3ccsc3n2)n1 (stereo not given) | 4.52
Cn1c(-c2ccccc2Cl)nc2cc(C(=O)NC(CO)CO)cnc21 | -10.8
CNc1ncccc1C(=O)N1CCC2(CCN(C)C2)CC1 | 0.521
Cc1cc(C)n(CCC2CC(=O)Nc3cc4[nH]ncc4cc32)n1 (stereo not given) | -6.17
COc1cccc(N2CCN(C(=O)CO)CC2=O)c1 | 0.995
CC(CN1CCC2(CC1)N=C(N(C)C)NC2=O)c1ccccc1 (stereo not given) | 2.92
CNC(=O)c1nc(CN2CCOC(C(F)(F)F)C2)no1 (stereo not given) | -2.08
Cc1cccc(C(C(=O)NCCCc2ccncc2)N(C)C)c1 (stereo not given) | -8.38
CC(NC(=O)c1cc(=O)n(C)c(=O)n1C)c1ccccc1-n1cccn1 (stereo not given) | -9.47
CSCCCN1C[C@H](NC(=O)c2ccc(CO)cc2)[C@@H](C2CC2)C1 | -11.1
CS(=O)(=O)N1CCc2[nH]nc(Cc3cccs3)c2C1 | 1.44
O=C(c1coc(CN2CCN(c3ccccc3F)CC2)n1)N1CC=CC1 | -3.06
O=C(NC1CC1)C1CN(Cc2ccc3c(c2)OCCO3)CCN1 (stereo not given) | -3.22
O=C(c1cc(=O)n(-c2ccccc2)[nH]1)N1CCOCC(O)C1 (stereo not given) | -0.205
CN(CCCc1nccn1C)C(=O)C1CCN(C(=O)C2CC2)CC1 | -4.49

Structure (SMILES) | cytotoxicity at 10 µM [%]
CCOCCCNCc1cc(O)c2cc(C)ccc2n1 | -11.1
Cc1cc(N(C)Cc2ccsc2)n2nc(C)c(C)c2n1 | 1.7
COc1ccc(Cl)cc1NC(=O)CCC1CCCN(Cc2ncon2)C1 (stereo not given) | -4.18
CC(C)Cc1nnc(SCC(=O)O)n1-c1ccc(F)cc1F | -6.13
CCc1ccccc1OC1CN(CC2CCOC2)C1 (stereo not given) | -25.2
Cc1ocnc1C(=O)N1CCN(C(=O)CC(C)C)[C@@H]2CS(=O)(=O)C[C@@H]21 | 12.2
O=C(c1scc2c1OCCO2)N1CCOC(Cc2ccc(F)cc2)C1 (stereo not given) | 1.73
C=C(C)CNC(=O)C1CCCN(C2CCN(C(C)C)CC2)C1 (stereo not given) | -0.454
CCC(C(=O)NC)N(c1cccc(C)c1)S(C)(=O)=O (stereo not given) | -11.8
O=C1CN(c2ccc(CNC(=O)NCC3CCOC3)cc2)CCN1 (stereo not given) | -1.96
CC(C)C(Sc1nccn1C1CC1)C(=O)NCc1cccnc1 (stereo not given) | -5.83
CC(C)Cc1cc(NC(=O)c2ccccc2F)n(C)n1 | -6.48
CCOCCN1CCN(C(C)c2nc(C3CC3)no2)CC1 (stereo not given) | -4.51
Cc1ccc(C(=O)Nc2cn[nH]c2)cc1F | -14.7
O=C1CC(N(C(=O)c2ccc(F)c(C(F)(F)F)c2)C2CC2)C(=O)N1 (stereo not given) | -10.5
Cc1nc(CN2CCCC(NCCOc3cccc(C#N)c3)C2)no1 (stereo not given) | -8.36
NC(=O)C1CCN(C(=O)NCc2ccccc2-n2cccn2)C1 (stereo not given) | -18.4
CC(NC(=O)N(C)CCCOc1ccccc1)c1nncn1C (stereo not given) | -5.4
c1cnn(CC2CCCCN2Cc2nc(-c3ccsc3)no2)c1 (stereo not given) | -12.2
CC(C)c1noc(C(C)N2CCN(Cc3nnc(C4CC4)o3)CC2)n1 (stereo not given) | -11.9
CC(C)c1n[nH]c(C2CN(CCCS(C)(=O)=O)CCO2)n1 (stereo not given) | -11.9
Cc1ccc(CNC(=O)NCCCO)cc1 | -16.2

Structure (SMILES) | cytotoxicity at 10 µM [%]
COc1cc(C(=O)N2CCC(c3n[nH]c(C)n3)CC2)cc(OC)c1C | -10.9
Cc1cc(C)n(CC2CN(CC(=O)NC3CCCC3)CCO2)n1 (stereo not given) | -4.41
Cc1noc(C)c1CN(C)CCC(=O)N1CCc2sccc2C1 | 0.265
COc1ccc(OCCNCCn2cccn2)cc1 | 2.05
CCN(CC)Cc1nc2c(o1)CN(C(=O)c1ccc3[nH]ccc3c1)C2 | 7.07
c1csc(CN2CC3(CCN(Cc4ccsc4)C3)C2)n1 | -2.65
COc1ccc(CN2CCO[C@H]3[C@H](OCCN4CCCC4)CC[C@@H]32)cc1 | 0.471
O=C1COC2(CCN(Cc3ccoc3)CC2)CN1CCn1cccn1 | 6.95
CNC(=O)[C@H]1C[C@@H]2CN(S(=O)(=O)c3ccc(C)c(F)c3)C[C@@H]2N1C | -3.03
Cn1cc(C[C@H]2[C@H](N3CCOCC3)CCN2C2CCOCC2)cn1 | 5.13
COc1ccc(CN2CCn3cc(CN4CCCCC4)nc3C2)cc1 | 4.7
Cc1n[nH]cc1CNC(C)c1cccc(N2CCCC2=O)c1 (stereo not given) | 6.05
Cc1ccc(CN2CC(C(=O)NC(C)C)C3(CCOCC3)C2)s1 (stereo not given) | 1.12
c1coc(CN2CCC3(CC2)COCCN(CCN2CCCC2)C3)c1 | -7.82
Cc1ccsc1CN1C[C@@H]2CN(Cc3cccnc3)CCO[C@@H]2C1 | 8
Cc1noc([C@H]2C[C@H]3OCC[C@H]3N(Cc3scnc3C)C2)n1 | -73.4
O=C(c1cccs1)N1CCOCC2(C1)CN(c1cccnc1)C(=O)CO2 (stereo not given) | 3.36
COc1ccccc1CN1C[C@@H]2CN(C(C)=O)CCO[C@@H]2C1 | -102
Cc1noc(C)c1CN1CCO[C@H]2CN(Cc3nccn3C)C[C@H]21 | 2.64
Cc1ncccc1NC(=O)[C@@H]1CC[C@@H]2[C@@H](CCN2Cc2cnn(C)c2)O1 | -0.335
CNC(=O)[C@@H]1CC[C@@H]2[C@@H](CCN2Cc2ccccc2F)O1 | 8.1
O=C(c1ccccc1)N1C[C@H]2CC[C@@H](C1)N(C(=O)CN1CCOCC1)C2 | 9.23
